# Rows were chosen to be rich in hits. Some 10% of all compounds tested hit in one or more screens of this group.
# PMI act hi M6P: increases human PMI activity with near-saturating mannose 6-phosphate; P34949; coupled PMI enzyme assay, resazurin fluorescence, 20 min; hits give high values; 1 = untreated enzyme, 0 = substrate-free blank; activation factor at 20 µM; actives 0.34% (n = 190,000); AID 1216;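 active = activation factor of 2 or more at 20 µM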
# Target sequence (P34949 whole entry, looked up): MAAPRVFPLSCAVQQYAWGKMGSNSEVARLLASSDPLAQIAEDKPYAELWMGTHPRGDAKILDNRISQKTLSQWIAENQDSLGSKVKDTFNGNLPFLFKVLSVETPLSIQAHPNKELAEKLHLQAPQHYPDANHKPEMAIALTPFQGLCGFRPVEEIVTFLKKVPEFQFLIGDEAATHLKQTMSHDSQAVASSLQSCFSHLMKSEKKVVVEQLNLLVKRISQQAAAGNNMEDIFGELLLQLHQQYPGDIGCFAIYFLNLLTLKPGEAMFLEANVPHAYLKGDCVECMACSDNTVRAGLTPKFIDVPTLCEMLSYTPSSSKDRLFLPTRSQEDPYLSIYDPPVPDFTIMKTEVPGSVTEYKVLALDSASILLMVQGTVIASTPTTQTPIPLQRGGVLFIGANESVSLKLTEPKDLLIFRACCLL
#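 Test system: human phosphomannose isomerase with PGI, G6PDH, diaphorase coupling enzymes / Doses: 20 µM compound, 1% DMSO / Times: enzyme reaction with compound 20 min at room temperature / Measured by: Diaphorase-driven resazurin-to-resorufin fluorescence, excitation 544, emission 590 nm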
# Diaph act CS: activates diaphorase or chemically reduces, flagging diaphorase assay artifacts; Diaphorase/resazurin coupled assay, resorufin fluorescence, 16 min; hits give high values; 1 = vehicle wells, 0 = NADH-free wells; activation factor at 20 µM; actives 0.005% (n = 190,000); AID 1229;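 active = diaphorase activity raised at least twofold by the compound at 20 µM; inactive = activation factor below 2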
#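 Test system: Clostridium kluyveri diaphorase, purified enzyme. Buffer or medium: 50 mM HEPES pH 7.4 buffer plus MgCl2 and Tween 20. Also added: 0.114 mM NADH and 0.1 mM resazurin, final amounts. Dosing: compound 20 µM once, DMSO 1%. Schedule: 16 min enzyme reaction, ambient temperature. Detection: fluorescence of resorufin, 544 nm excitation, 590 nm emission.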
# PMI act: activators of human phosphomannose isomerase; P34949; purified human PMI, coupled resazurin fluorescence, 20 min; hits give high values; 1 = vehicle control, 0 substrate-free wells; activation factor at 20 µM; actives 0.005% (n = 190,000); AID 1214;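 active = activation factor of 2 or more at 20 µM, relative to plate controls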
# WT yeast gro inh: growth inhibition of WT yeast, mitochondrial fusion screen; mitochondrial fusion phenotypic screen, WT strain; inhibition, % at 10 µM; actives 2.1% (n = 190,000); in the data active = inhibition above about 58%; tested in S. cerevisiae
# Lmaj promast: Leishmania major promastigote growth inhibition | inhibition, % at 10 µM | actives 9% (n = 200,000) | Leishmania major promastigotes, resazurin fluorescence viability | AID 1063; in the data active = inhibition above about 50%;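 note: promastigotes grown with compound for 44 hours at 28 °C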
# An asterisk follows results filed as active; · = not tested or not shown.
SMILES,PMI act hi M6P,Diaph act CS,PMI act,WT yeast gro inh,Lmaj promast
Cc1ncc(CN2CCCC(C(=O)c3sccc3C)C2)s1 (stereo not given),1,1,0.9,2,52*
CCN(CC)c1ccc(CN(C)CCc2ccc(OC)c(OC)c2)cc1,1,0.8,0.9,-2,63*
Cc1ccc2c(c1)[C@@H]1CN(C)CC[C@@H]1N2C(=O)Nc1cccc(C(F)(F)F)c1,1.1,0.9,1,31,81*
CCc1ccc(CN2CCN(Cc3cc(Br)ccc3O)CC2)cc1,1.2,0.8,1.2,51,81*
Cc1ccc(CN(Cc2ccccc2)C(=S)NCC(=O)N2CCC3(CC2)OCCO3)o1,0.9,0.9,1,10,12
O=C(NC(C(Cl)Cl)N1CCOCC1)c1ccccc1 (stereo not given),1.1,0.9,1.1,3,-12
CCCCCn1c(=O)c(C(=O)Nc2nc(CC(=O)OCC)cs2)c(O)c2ccccc21,1.1,0.9,1.1,-17,90*
CCCCn1c(=O)c(C(=O)NCc2ccncc2)c(O)c2ccccc21,1.1,0.9,1.1,1,89*
O=C(/C=C/c1ccc2c(c1)OCO2)c1c(O)n(CCC2=CCCCC2)c(=O)[nH]c1=O,0.9,0.8,0.9,0,32
CN1CCN(Cc2ccccc2Sc2ccccc2)CC1,1,0.9,1,3,100*
CC(N)Cc1ccccc1Sc1ccc(O)cc1 (stereo not given),1,0.9,1,3,88*
CCC(C)N1C(=O)/C(=C\c2cc3c4c(c2)CCCN4CCC3)C(=O)NC1=S (stereo not given),1.6,0.9,1.2,13,98*
CSc1ccccc1C(=O)C1CCCN(Cc2ccncc2)C1 (stereo not given),1,1.1,1,11,71*
Fc1ccc(CCNCc2ccccc2Cl)cc1,1,0.9,1.1,-6,5
O=C(COc1ccccc1)N1CCN(C2CC3CCC2C3)CC1 (stereo not given),1.1,1,1.1,1,72*
O=P(O)(O)Cc1c(Cl)cccc1Cl,1.1,0.9,1,-10,5
C=CCN(CC#CCOc1ccccc1OC)CC=C,1.1,1,1.1,-4,4
NC(=O)C1(N2CCCCC2)CCN(Cc2ccccc2)CC1,1,1,0.9,18,-2
c1ccc(-c2nc(N3CCOCC3)s[n+]2-c2ccccc2)cc1,0.9,0.9,0.6,-16,-1
Cc1cccc(OP(=O)(Nc2ccc(F)cc2)Oc2cccc(C)c2)c1,0.8,0.8,0.8,61*,28
Fc1ccc(C2=CCN(C(c3cccs3)c3nnnn3CCc3ccccc3)CC2)cc1 (stereo not given),1,0.8,1,35,100*
CCOc1cc(CNCCc2c[nH]c3ccccc23)cc(Cl)c1OC,1,1.1,1,10,13
O=P(NC(c1ccccc1)c1ccccc1)(Oc1ccccc1)Oc1ccccc1,1,0.9,1,10,1
CN1/C(=C\C=Nc2ccccc2)C(C)(C)c2ccccc21,0.9,0.9,1,-8,98*
Cc1ccc(N2C(=O)NC(=O)/C(=C\C=C\c3ccco3)C2=O)cc1C,1.5,0.8,1.4,-7,100*
SMILES,PMI act hi M6P,Diaph act CS,PMI act,WT yeast gro inh,Lmaj promast
CSCc1nnc2n1-c1ccc(Cl)cc1C(c1ccccc1)=NC2,1.1,0.9,1.1,-14,94*
CCCCN1CCC(O)(c2ccccc2)C(C(=O)c2ccccc2)C1 (stereo not given),1.1,1,1.1,-8,97*
CN1CCN(c2ccc(NC(=O)Oc3ccccc3)cc2)CC1,1,0.9,0.9,-11,9
C/C(=N\Nc1ccccc1)c1c(O)n(C)c(=O)n(C)c1=O,2.5*,0.9,1.6,12,76*
Cc1ccsc1C(=O)C1CCCN(Cc2cnn(C)c2)C1 (stereo not given),0.9,0.9,0.9,9,34
c1cncc(C2CCCCN2Cc2ccc3c(c2)OCO3)c1 (stereo not given),1,0.9,1,9,18
CCC(=Nc1ccc(OC)cc1OC)c1c(O)n(C2CCCCC2)c(=O)[nH]c1=O,1,0.9,0.9,68*,28
Oc1ccc2c3c1O[C@H]1c4[nH]c5ccccc5c4C[C@@]4(O)C(C2)N(CC2CC2)CC[C@]314,0.9,0.8,0.9,-1,·
CCC(=NCc1ccco1)c1c(O)n(C2CCCCC2)c(=O)[nH]c1=O,0.9,0.8,1,18,60*
Fc1ccc2c(c1)nnn2C1CCN(Cc2ccccc2)CC1,1.1,1.1,1,0,75*
CCC(C)N1C(=O)NC(=O)C2(Cc3cc(C)ccc3N(C)C2)C1=O (stereo not given),1.9,0.8,1.7,-14,-2
COc1ccc(-n2c(Cc3cccc([N+](=O)[O-])c3)nc3ccccc3c2=O)cc1,1,0.8,0.9,-23,5
Cc1cc(C)nc(-n2c(C)nc3cc(Cl)ccc3c2=O)c1,0.9,0.9,0.9,-5,5
COc1cccc(C2C([N+](=O)[O-])=C(N)Oc3c2c(=O)oc2ccccc32)c1 (stereo not given),1,0.9,1,34,-6
CN1CCN(CCOC2c3ccccc3CSc3ccc(Cl)cc32)CC1 (stereo not given),1,0.9,1,22,99*
CCOC(=O)C1=C(C)OC(N)=C(C(=O)OCC)C12C(=O)Nc1ccc(Br)cc12 (stereo not given),0.9,0.9,0.9,14,51*
COc1ccc2c(c1OC)C(=O)OC2c1c(O)n(Cc2ccc(F)cc2)c(=O)[nH]c1=O (stereo not given),1.1,1,1.1,23,-8
Cc1ccc(C2C(S(C)(=O)=O)=C(O)C(=O)N2c2ccccc2)cc1 (stereo not given) (tested in a mixture with another compound),1,0.9,1,-2,-3
COc1ccc(C(=O)C2CCCN(C3CSCCSC3)C2)c(C)c1 (stereo not given),0.8,0.8,0.9,21,97*
COc1ccc(/C=C2\C(=O)NC(=S)N(C)C2=O)cc1C,2.5*,0.9,1.7,-10,-1
CN(C(=O)Oc1ccc(Cl)c2cccnc12)c1ccccc1,1,0.9,1,-9,54*
Cc1ccc2c(c1)C1CN(C)CCC1N2S(=O)(=O)c1ccccc1 (stereo not given),0.9,0.9,1,16,0
CC[C@]12C=CCN3CCC4(c5cc(Br)c(OC)cc5N(C)C4[C@@](O)(C(=O)OC)[C@@H]1OC(C)=O)C32 (stereo not given in full),0.9,1,0.8,13,1
CCN1CCN(Cc2cc(Br)cc(Br)c2O)CC1,1.1,1,1,4,73*
O=C(c1ccccc1)C(CN1CCCC1)c1ccccc1 (stereo not given),1.2,1,1.1,23,100*
Cc1ccc(OCC(=O)N2CCN(C3CCC(c4ccccc4)CC3)CC2)cc1 (stereo not given),0.9,0.8,0.9,-26,57*
